Among the data in ChEMBL document CHEMBL1145544, “Probing distal regions of the A2B adenosine receptor by quantitative structure-activity relationship modeling of known and novel agonists” (J Med Chem, 2008) are Activity values, retold here.

This experiment has as its target T1, Adenosine receptor A2b (Homo sapiens) (UniProt P29275).
T1 sequence (whole entry): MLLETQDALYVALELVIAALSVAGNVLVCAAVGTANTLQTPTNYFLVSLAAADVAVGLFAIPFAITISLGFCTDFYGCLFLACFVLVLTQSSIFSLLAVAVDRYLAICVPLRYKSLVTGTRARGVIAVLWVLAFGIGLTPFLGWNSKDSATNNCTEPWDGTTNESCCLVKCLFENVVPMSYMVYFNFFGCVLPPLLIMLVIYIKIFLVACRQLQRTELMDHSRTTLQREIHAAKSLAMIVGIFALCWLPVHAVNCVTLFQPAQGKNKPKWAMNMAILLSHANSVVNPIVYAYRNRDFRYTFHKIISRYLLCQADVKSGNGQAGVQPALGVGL
In words: Agonist activity human adenosine A2B receptor expressed in CHO cells assessed as stimulation of adenylate cyclase relative to NECA. The class given is functional, cell-based. The procedure, abridged: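 Stably transfected CHO cells; cAMP accumulation by enzyme immunoassay kit. Relative potency computed as pEC50(compound) minus pEC50(NECA) determined in the same publication.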

On to `Nc1nc(OCCc2c[nH]c3ccc(O)cc23)nc2c1ncn2[C@@H]1O[C@H](CO)[C@@H](O)[C@H]1O`, for which the Activity is -0.806.
The figure for `CCNC(=O)[C@H]1O[C@@H](n2cnc3c(Nc4ccc(OCC(=O)Nc5ccc(N6CCOCC6)cc5)cc4)ncnc32)[C@H](O)[C@@H]1O` is 0.287; for `CCNC(=O)[C@H]1O[C@@H](n2cnc3c(NNC(=O)c4cccs4)nc(Cl)nc32)[C@H](O)[C@@H]1O` it is -0.097.
Regarding `CCNC(=O)[C@H]1O[C@@H](n2cnc3c(Nc4ccc(OCC(=O)Nc5ccc(C(C)(C)C)cc5)cc4)ncnc32)[C@H](O)[C@@H]1O`, the Activity was 0.976.
The figure for `Nc1nc(C#C[C@H](O)c2ccccc2)nc2c1ncn2[C@@H]1O[C@H](CO)[C@@H](O)[C@H]1O` is -0.412.
The figure for `CCNC(=O)[C@H]1O[C@@H](n2cnc3c(NNC(=O)c4ccco4)nc(Cl)nc32)[C@H](O)[C@@H]1O` is -0.118; for `CCNc1nc(C#C[C@@H](O)c2ccccc2)nc2c1ncn2[C@@H]1O[C@H](CO)[C@@H](O)[C@H]1O` it is 0.517.
The figure for `Nc1ncnc2c1ncn2[C@@H]1O[C@H](C(=O)NC2CC2)[C@@H](O)[C@H]1O` is -0.233; for `CCNC(=O)[C@H]1O[C@@H](n2cnc3c(NNC(=O)c4ccsc4)nc(Cl)nc32)[C@H](O)[C@@H]1O` it is -0.449.
For the compound `CCNC(=O)[C@H]1O[C@@H](n2cnc3c(Nc4ccc(OCC(=O)NC5CCCCC5)cc4)ncnc32)[C@H](O)[C@@H]1O`, the Activity is -0.308.
For `CCNC(=O)[C@H]1O[C@@H](n2cnc3c(NNC(=O)c4ccc(C)[nH]4)nc(Cl)nc32)[C@H](O)[C@@H]1O` the value was -0.039; for `CCNC(=O)[C@H]1O[C@@H](n2cnc3c(NNC(=O)c4ccc[nH]4)nc(Cl)nc32)[C@H](O)[C@@H]1O`, -0.351; for `CCNC(=O)[C@H]1O[C@@H](n2cnc3c(Nc4ccc(OCC(=O)Nc5ccncc5)cc4)ncnc32)[C@H](O)[C@@H]1O`, 0.681.
Turning to `COc1ccc2[nH]cc(CCOc3nc(N)c4ncn([C@@H]5O[C@H](CO)[C@@H](O)[C@H]5O)c4n3)c2c1`, the Activity was -0.951.
The figure for `CCNC(=O)[C@H]1O[C@@H](n2cnc3c(Nc4ccc(OCC(=O)NCc5ccccc5)cc4)ncnc32)[C@H](O)[C@@H]1O` is 0.014.
The figure for `CCNC(=O)[C@H]1O[C@@H](n2cnc3c(NNC(=O)c4sccc4C)nc(Cl)nc32)[C@H](O)[C@@H]1O` is -0.327; for `Nc1nc(OCCc2c[nH]c3ccc(I)cc23)nc2c1ncn2[C@@H]1O[C@H](CO)[C@@H](O)[C@H]1O` it is -1.13.
Regarding `CCNC(=O)[C@H]1O[C@@H](n2cnc3c(Nc4ccc(OCC(=O)Nc5ccc(F)cc5)cc4)ncnc32)[C@H](O)[C@@H]1O`, the Activity was 1.01.
The figure for `CCNC(=O)[C@H]1O[C@@H](n2cnc3c(Nc4ccc(OCC(=O)Nc5ccc(OC)c(OC)c5)cc4)ncnc32)[C@H](O)[C@@H]1O` is 0.533; for `Nc1nc(OCCc2c[nH]c3ccc(Br)cc23)nc2c1ncn2[C@@H]1O[C@H](CO)[C@@H](O)[C@H]1O` it is -0.416; for `CNc1nc(C#C[C@@H](O)c2ccccc2)nc2c1ncn2[C@@H]1O[C@H](CO)[C@@H](O)[C@H]1O` it is -0.035.
For `CCCCC#Cc1nc(NC(C)C)c2ncn([C@@H]3O[C@H](CO)[C@@H](O)[C@H]3O)c2n1` the value was -1.62; for `Nc1nc(C#C[C@@H](O)c2ccccc2)nc2c1ncn2[C@@H]1O[C@H](CO)[C@@H](O)[C@H]1O`, 0.416.
The figure for `Nc1nc(OCCc2c[nH]c3ccc(Cl)cc23)nc2c1ncn2[C@@H]1O[C@H](CO)[C@@H](O)[C@H]1O` is -1.19.
Turning to `Nc1nc(OCCc2c[nH]c3cc(Cl)ccc23)nc2c1ncn2[C@@H]1O[C@H](CO)[C@@H](O)[C@H]1O`, the Activity was -0.188.
With `CCNC(=O)[C@H]1O[C@@H](n2cnc3c(N)nc(OCCc4c[nH]c5ccccc45)nc32)[C@H](O)[C@@H]1O`, the Activity is -0.849.
For `Nc1nc(Cl)nc2c1ncn2[C@@H]1O[C@H](CO)[C@@H](O)[C@H]1O` the value was -0.889.
The figure for `CCCCC#Cc1nc(NC)c2ncn([C@@H]3O[C@H](CO)[C@@H](O)[C@H]3O)c2n1` is -1.62.
For `CCNC(=O)[C@H]1O[C@@H](n2cnc3c(NNC(=O)c4ccc(C)o4)ncnc32)[C@H](O)[C@@H]1O` the value was -0.152.
Take `CCNC(=O)[C@H]1O[C@@H](n2cnc3c(Nc4ccc(OCC(=O)Nc5ccc(I)cc5)cc4)ncnc32)[C@H](O)[C@@H]1O`: the Activity was 0.71.
The figure for `CCNC(=O)[C@H]1O[C@@H](n2cnc3c(Nc4ccc(OCC(=O)Nc5ccc(OC)cc5)cc4)nc(Cl)nc32)[C@H](O)[C@@H]1O` is -0.366.
`CNc1nc(C#CCCCc2ccccc2)nc2c1ncn2[C@@H]1O[C@H](CO)[C@@H](O)[C@H]1O`: the Activity is -1.62.
The figure for `CC(C)(C)OC(=O)C1CCCN1C[C@@H](O)[C@H](Cc1ccccc1)NC(=O)[C@H](CC(N)=O)NC(=O)OCc1ccccc1` (some centres undefined) is -0.405; for `CNc1nc(C#C[C@H](O)c2ccccc2)nc2c1ncn2[C@@H]1O[C@H](CO)[C@@H](O)[C@H]1O` it is -1.62; for `CCNC(=O)[C@H]1O[C@@H](n2cnc3c(N)nc(C#C[C@H](O)c4ccccc4)nc32)[C@H](O)[C@@H]1O` it is 0.
For `Nc1nc(OCCc2cccs2)nc2c1ncn2[C@@H]1O[C@H](CO)[C@@H](O)[C@H]1O` the value was -1.1; for `CCNC(=O)[C@H]1O[C@@H](n2cnc3c(Nc4ccc(OCC(=O)NC5CCCCC5)cc4)nc(Cl)nc32)[C@H](O)[C@@H]1O`, -0.29; for `O=S(=O)(O)c1ccc(Nc2ncnc3c2ncn3[C@@H]2O[C@H](CO)[C@@H](O)[C@H]2O)cc1`, -1.23.
For `Nc1nc(OCCc2ccccc2)nc2c1ncn2[C@@H]1O[C@H](CO)[C@@H](O)[C@H]1O` the value was -1.4.
In the case of `CCNC(=O)[C@H]1O[C@@H](n2cnc3c(Nc4ccc(OCC(=O)Nc5ccccc5)cc4)nc(Cl)nc32)[C@H](O)[C@@H]1O`, the Activity was determined as 0.561.
For `CC(C)Nc1nc(C#C[C@H](O)c2ccccc2)nc2c1ncn2[C@@H]1O[C@H](CO)[C@@H](O)[C@H]1O` the value was -0.569; for `OC[C@H]1O[C@@H](n2cnc3c(Nc4ccccc4)ncnc32)[C@H](O)[C@@H]1O`, -1.31; for `CCNC(=O)[C@H]1O[C@@H](n2cnc3c(NNC(=O)Cc4cccs4)nc(Cl)nc32)[C@H](O)[C@@H]1O`, -0.576.
For the compound `CCNC(=O)[C@H]1O[C@@H](n2cnc3c(Nc4ccc(OCC(=O)NCc5ccc(OC)cc5)cc4)ncnc32)[C@H](O)[C@@H]1O`, the Activity is -0.19.
The figure for `CCNC(=O)[C@H]1O[C@@H](n2cnc3c(Nc4ccc(OCC(=O)Nc5cc(OC)cc(OC)c5)cc4)ncnc32)[C@H](O)[C@@H]1O` is 0.461; for `CCNC(=O)[C@H]1O[C@@H](n2cnc3c(NC)ncnc32)[C@H](O)[C@@H]1O` it is -0.787.
The figure for `CCNC(=O)[C@H]1O[C@@H](n2cnc3c(Nc4ccc(OCC(=O)NCc5ccccc5)cc4)nc(Cl)nc32)[C@H](O)[C@@H]1O` is -0.053; for `CCNC(=O)[C@H]1O[C@@H](n2cnc3c(N)ncnc32)[C@H](O)[C@@H]1O` it is 0.
For `Nc1nc(OCCc2cc[nH]c2)nc2c1ncn2[C@@H]1O[C@H](CO)[C@@H](O)[C@H]1O` the value was -1.27.
